# Measurements pooled from the literature.
# Compare with care: the assays were run in different laboratories.
# Target: Casein kinase I isoform epsilon (CSNK1E, Homo sapiens, UniProt P49674)
SMILES,assay,conditions,measurement,result
C1=C/COCc2cc(ccc2OCCN2CCCC2)Nc2nccc(n2)-c2cccc(c2)COC/1,binding,0.1 µM,remaining binding,99%
C=CC(=O)N1CCC[C@@H](n2nc(-c3ccc(Oc4ccccc4)cc3)c3c(N)ncnc32)C1,"enzyme activity, inhibitor",1 µM,inhibition,65%
Cc1ccc(NC(=O)c2ccnc(C(F)(F)F)c2)cc1-c1cc(OCCO)nc(N2CCOCC2)c1,"binding, competition with immobilised ligand",1 µM,remaining binding,100%
CO[C@@H]1[C@H](N(C)C(=O)c2ccccc2)C[C@H]2O[C@]1(C)n1c3ccccc3c3c4c(c5c6ccccc6n2c5c31)C(=O)NC4,"enzyme activity, inhibitor",1 µM,inhibition,0%
C#Cc1cc(-c2cc(Nc3nc(N[C@@H](C)c4ccc(F)cn4)ncc3Cl)n[nH]2)ccc1C=O,"enzyme activity, inhibitor",0.2 µM,inhibition,4.66%
CC(=O)ON=C1C=CC(=C(C#N)c2ccccc2)C=C1,"enzyme activity, inhibitor, ADP detection",20 µM,activity vs control,60%
CN1CCN(C(=O)c2ccc(NC(=O)Nc3ccc(N(C)c4ccnc(Nc5ccc(CS(C)(=O)=O)cc5)n4)cc3)cc2)CC1,"binding, competition with immobilised ligand",1 µM,remaining binding,75%
CCCCC(=O)Nc1ccc(-c2ccc3ncn(CCC)c(=O)c3c2)cn1,"binding, competition with immobilised ligand",0.5 µM,remaining binding,82%
